In ChEMBL document CHEMBL1145972, “In vitro and in vivo characterization of 3-[2-[6-(2-tert-butoxyethoxy)pyridin-3-yl]-1H-imidazol-4-yl]benzonitrile hydrochloride salt, a potent and selective NPY5 receptor antagonist” (J Med Chem, 2003):

How the values were obtained:
[1] = t1/2 in the CSF of male wistar rats; assay type: ADME, organism-based, Cerebrospinal fluid; conditions: rat
In short: (§1)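 Male Wistar rats with jugular vein cannula, free access to food and water, given 30 mg/kg by oral gavage in 30% w/v β-cyclodextrin. Plasma, whole brain and CSF sampled over a time course (through 6–8 h); one animal per time point.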

[2] = biological target: T1, Neuropeptide Y receptor type 5 (Homo sapiens, UniProt Q15761); experiment: Binding affinity to the human Neuropeptide Y receptor type 5 was determined using [125I]- [PYY] as radioligand
T1 sequence (Q15761 whole entry): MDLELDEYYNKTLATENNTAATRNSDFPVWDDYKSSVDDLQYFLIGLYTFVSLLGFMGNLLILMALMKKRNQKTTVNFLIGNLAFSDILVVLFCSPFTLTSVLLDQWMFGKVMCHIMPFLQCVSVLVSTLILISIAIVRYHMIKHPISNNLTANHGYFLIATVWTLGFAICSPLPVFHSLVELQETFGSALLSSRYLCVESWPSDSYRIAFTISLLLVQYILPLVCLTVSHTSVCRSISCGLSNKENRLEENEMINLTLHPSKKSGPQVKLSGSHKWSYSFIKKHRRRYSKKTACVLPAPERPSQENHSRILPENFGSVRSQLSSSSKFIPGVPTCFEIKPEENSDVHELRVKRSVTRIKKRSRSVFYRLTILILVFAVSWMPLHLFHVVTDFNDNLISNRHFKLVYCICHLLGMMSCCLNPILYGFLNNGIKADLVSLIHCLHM
In short: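 Radioligand displacement binding on cloned human chimeric NPY5 receptors, with [125I]PYY as the labelled ligand.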

[3] = Cmax in the CSF of male wistar rats; assay type: ADME, organism-based, Cerebrospinal fluid; conditions: rat; in short: as §1
[4] = biological target: T2, Neuropeptide Y receptor type 1 (Homo sapiens, UniProt P25929); experiment: Inhibitory activity against Neuropeptide Y receptor type 1
T2 sequence (P25929 whole entry): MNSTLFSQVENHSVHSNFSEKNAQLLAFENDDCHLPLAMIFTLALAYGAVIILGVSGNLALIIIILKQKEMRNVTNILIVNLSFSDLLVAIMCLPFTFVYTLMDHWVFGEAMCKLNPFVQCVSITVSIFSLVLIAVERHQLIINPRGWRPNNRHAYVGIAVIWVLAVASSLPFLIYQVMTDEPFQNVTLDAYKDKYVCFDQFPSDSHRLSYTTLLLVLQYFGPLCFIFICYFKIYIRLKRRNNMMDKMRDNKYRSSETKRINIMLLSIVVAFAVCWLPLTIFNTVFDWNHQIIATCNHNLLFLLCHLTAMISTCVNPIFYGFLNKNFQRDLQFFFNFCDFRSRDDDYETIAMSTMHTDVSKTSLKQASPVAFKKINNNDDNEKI
In short: (§2)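 Cloned human chimeric NPY receptors, displacement of [125I]PYY radioligand.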

[5] = tmax in the CSF of male wistar rats; assay type: ADME, organism-based, Cerebrospinal fluid; conditions: rat; in short: as §1
HMCB cell line = experiment: Inhibitory activity against calcium mobilization in NPY5 transfected human bowes melanoma cell line.; assay type: functional, cell-based
In short: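 Ca2+ mobilization read-out in human Bowes melanoma (HMCB) cells transfected with NPY5.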

[6] = t1/2 in the plasma of male wistar rats; assay type: ADME, organism-based; conditions: rat; in short: as §1
[7] = Cmax in the brain of male wistar rats; assay type: ADME, organism-based; conditions: rat; in short: as §1
[8] = biological target: T3, Neuropeptide Y receptor type 5 (Rattus norvegicus, UniProt Q63634); experiment: Binding affinity to the rat Neuropeptide Y receptor type 5 was determined using [125I]- [Leu31,Pro34]PYY as radioligand
T3 sequence (Q63634 whole entry): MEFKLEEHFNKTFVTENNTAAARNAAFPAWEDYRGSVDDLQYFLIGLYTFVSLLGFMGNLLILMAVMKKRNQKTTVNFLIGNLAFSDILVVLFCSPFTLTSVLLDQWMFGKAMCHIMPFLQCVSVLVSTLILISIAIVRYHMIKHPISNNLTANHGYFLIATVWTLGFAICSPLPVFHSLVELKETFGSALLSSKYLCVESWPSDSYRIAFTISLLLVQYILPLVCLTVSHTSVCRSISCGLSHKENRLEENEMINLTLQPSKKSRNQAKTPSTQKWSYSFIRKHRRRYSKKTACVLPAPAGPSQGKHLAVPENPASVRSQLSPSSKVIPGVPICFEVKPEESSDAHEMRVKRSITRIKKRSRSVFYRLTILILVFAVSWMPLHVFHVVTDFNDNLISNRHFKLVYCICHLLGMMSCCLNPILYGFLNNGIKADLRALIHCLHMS
In short: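 Whole rat brain membranes; radioligand [125I][Leu31,Pro34]PYY, with 1 μM BIBP3226 present to block NPY-1 receptors.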

[9] = biological target: T4, Neuropeptide Y receptor type 2 (Homo sapiens, UniProt P49146); experiment: Inhibitory activity against Neuropeptide Y receptor type 2; in short: as §2
T4 sequence (P49146 whole entry): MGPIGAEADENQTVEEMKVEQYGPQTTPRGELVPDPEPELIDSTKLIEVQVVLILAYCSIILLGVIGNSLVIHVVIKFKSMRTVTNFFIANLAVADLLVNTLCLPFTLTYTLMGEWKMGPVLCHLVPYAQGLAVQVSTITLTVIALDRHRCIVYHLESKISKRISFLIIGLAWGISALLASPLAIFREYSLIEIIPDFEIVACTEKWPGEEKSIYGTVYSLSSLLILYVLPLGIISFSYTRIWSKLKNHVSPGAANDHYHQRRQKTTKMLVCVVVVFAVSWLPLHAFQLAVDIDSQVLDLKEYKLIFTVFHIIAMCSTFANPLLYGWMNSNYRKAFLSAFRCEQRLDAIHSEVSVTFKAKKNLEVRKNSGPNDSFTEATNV

[10] = Cmax in the plasma of male wistar rats; assay type: ADME, organism-based; conditions: rat; in short: as §1
[11] = t1/2 in the brain of male wistar rats; assay type: ADME, organism-based; conditions: rat; in short: as §1
[12] = tmax in the plasma of male wistar rats; assay type: ADME, organism-based; conditions: rat; in short: as §1
[13] = tmax in the brain of male wistar rats; assay type: ADME, organism-based; conditions: rat; in short: as §1

Q: Which half-life [1] does the source give for `CC(C)(C)OCCOc1ccc(-c2nc(-c3cccc(C#N)c3)c[nH]2)cn1` here?
A: 96 min

Q: What about the Ki [2] of the same compound?
A: 1.2 nM

Q: And the Cmax [3]?
A: 0.213 µM

Q: What about the IC50 [4] of the same compound?
A: > 1000 nM

Q: And the Tmax [5]?
A: 30 min

Q: What about the IC50 (HMCB cell line) of the same compound?
A: 0.4 nM

Q: What about the half-life [6] of the same compound?
A: 66 min

Q: And the Cmax [7]?
A: 8.55 µM

Q: And the Ki [8]?
A: 1.7 nM

Q: What about the IC50 [9] of the same compound?
A: > 1000 nM

Q: And the Cmax [10]?
A: 4.42 µM

Q: What about the half-life [11] of the same compound?
A: 66 min

Q: And the Tmax [12]?
A: 30 min

Q: And the Tmax [13]?
A: 30 min
